Values after ≈ are worked out from the molar mass of the structure shown.
Tests used:
[1] = Clearance in Sprague-Dawley rat by HPLC; format: ADME, organism-based; details: in vivo
Procedure, shortened: (§1)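 Rat IV pharmacokinetics: male Sprague-Dawley, n=3, 1 mg/kg tail-vein dose in 3% DMSO/30% Solutol/67% PBS; plasma over 0.083–6 h quantified by HPLC-MS/MS; parameters estimated per rat by non-compartmental analysis.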

[2] = Volume of distribution in Sprague-Dawley rat by HPLC; format: ADME, organism-based; details: in vivo; procedure, shortened: as §1
Rattus norvegicus [3] = assay: AUC in Sprague-Dawley rat at 5 mg/kg, po by HPLC; format: ADME, organism-based, Plasma; design: dose 5 mg/kg, route oral; details: in vivo
Rattus norvegicus [4] = assay: AUC in Sprague-Dawley rat at 1 mg/kg, iv by HPLC; format: ADME, organism-based, Plasma; design: dose 1 mg/kg, route intravenous; details: in vivo
[5] = Oral bioavailability Sprague-Dawley rat at 5 mg/kg by HPLC; format: ADME, organism-based; details: in vivo
Procedure, shortened: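 Male Sprague-Dawley rats (n=3/group) given 1 mg/kg IV (DMSO/Solutol/PBS) or, after overnight fast, 5 mg/kg oral gavage in PEG400; plasma by HPLC-MS/MS; F% = dose-normalised oral AUC0-∞ divided by IV AUC0-∞, times 100.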

[6] = Solubility of the compound; format: physicochemical
[7] = Solubility of the compound at pH 7.4; format: physicochemical; details: buffer
[8] = Half life in Sprague-Dawley rat liver microsomes; format: ADME, Microsome

SMILES	clearance [1] [mL/min/kg]	Vd [2] [L/kg]	AUC (Rattus norvegicus [3]) [ng·h/mL]	AUC (Rattus norvegicus [4]) [ng·h/mL]	bioavailability [5] [%]	solubility [6] [µg/mL]	solubility [7] [µg/mL]	half-life [8] [min]
CNC(=O)c1cccc(F)c1Nc1nc(Nc2ccc3c(c2)NC(=O)C(NC(=O)OC)CC3(C)C)ncc1Cl.O=C(O)C(F)(F)F (racemic)	15	1	987	1200	16			
CNC(=O)c1cccc(F)c1Nc1nc(Nc2ccc3c(c2)NC(=O)C(NC(C)=O)CC3(C)C)ncc1Cl.O=C(O)C(F)(F)F (racemic)	33	2	48	654	2			
CNC(=O)c1cccc(F)c1Nc1nc(Nc2ccc3c(c2)NC(=O)[C@@H](NC(=O)N2CCCC2)CC3(C)C)ncc1Cl	5	0.6	5550	3190	35			
CCN1C(=O)CCC(C)(C)c2ccc(Nc3ncc(Cl)c(Nc4c(F)cccc4C(=O)NC)n3)cc21					0			
CNC(=O)c1cccc(F)c1Nc1nc(Nc2ccc3c(c2)NC(=O)C(N)CC3(C)C)ncc1Cl (racemic)		4.6		787		> 120		
CNC(=O)c1cccc(F)c1Nc1nc(Nc2ccc3c(c2)NC(=O)C(NC(=O)CN(C)C)CC3(C)C)ncc1Cl.O=C(O)C(F)(F)F (racemic)	32	3	61	825	1			
CNC(=O)c1cccc(F)c1Nc1nc(Nc2ccc3c(c2)NC(=O)[C@H](NC(=O)N2CCCC2)CC3(C)C)ncc1Cl	5	0.6	5850	3460	34		26 (≈ 43.7 µM)	21
CNC(=O)c1cccc(F)c1Nc1nc(Nc2ccc3c(c2)NC(=O)C(NC(=O)C(F)(F)F)CC3(C)C)ncc1Cl.O=C(O)C(F)(F)F (racemic)	16	1.2	606	1310	9	8		
CNC(=O)c1cccc(F)c1Nc1nc(Nc2ccc3c(c2)NC(=O)CCC3(C)C)ncc1Cl	16	0.5	46	1060	1	21 (≈ 43.5 µM)	21 (≈ 43.5 µM)	15
CNC(=O)c1cccc(F)c1Nc1nc(Nc2ccc3c(c2)NC(=O)C(NC(=O)COC)CC3(C)C)ncc1Cl.O=C(O)C(F)(F)F (racemic)	20	1.3	497	846	12			
CNC(=O)c1cccc(F)c1Nc1nc(Nc2ccc3c(c2)NC(=O)C(NC(=O)N2CCCC2)CC3(C)C)ncc1Cl.O=C(O)C(F)(F)F (racemic; form 1)	6	0.8	2630	3420	15			
CNC(=O)c1cccc(F)c1Nc1nc(Nc2ccc3c(c2)NC(=O)C(NC(=O)N2CCCC2)CC3(C)C)ncc1Cl (racemic; form 2)	8	0.8	4660	2330	40			
